# Assay results from different studies.
# Compare with care: the assays were run in different laboratories.
# Target: Cyclin-dependent kinase-like 3 (CDKL3, Homo sapiens, UniProt Q8IVW4)
SMILES,read-out,technique,concentration,remaining binding [%]
O=C(NCCCN1CCOCC1)c1ccc(Nc2ncc(Cl)c(-c3ccc(Cl)s3)n2)cc1,binding,competition with immobilised ligand,1 µM,86
C[C@H]1CCN(c2nccc(-c3cnn4ncccc34)n2)C1,binding,,1 µM,85
CC(C)CC(=O)N1CCc2nc(-c3ccc(Br)cc3)nc(N(C)Cc3ccccc3)c2C1,cell-free assay,competition with immobilised ligand,0.1 µM,89
C[C@@H](c1ccc(-n2cnc3c(N)ncnc32)cc1)N1CCc2nn(C)c(Cc3ccccc3)c2C1=O,binding,competition with immobilised ligand,0.1 µM,95
CO[C@@H](C)c1c(Nc2ccc([C@H](N(C)C(=O)C3CCS(=O)(=O)CC3)C(F)(F)F)cc2)cnc2cc(Cl)nn12,cell-free assay,competition with immobilised ligand,1 µM,73
N[C@@H]1CCN(c2nccc(-c3cnn4ncccc34)n2)C1,binding,,1 µM,80
O=C(c1ccc(Nc2nccc(-c3cc4ccccc4s3)n2)cc1)N1CCC(N2CCCC2)CC1,binding,competition with immobilised ligand,1 µM,58
CN(CCCC(F)(F)F)c1nccc(-c2cnn3ncccc23)n1,binding,,1 µM,100
Cc1noc([C@H]2C[C@@H](c3ccc(C(F)(F)F)cc3)CN(C(=O)N3CCS(=O)(=O)C3)C2)n1,binding,competition with immobilised ligand,1 µM,81
CCN1CCN(Cc2ccc(C(=O)Nc3ccc(C)c(Oc4ccc5c(c4)CC(=O)N5)c3)cc2C(F)(F)F)CC1,binding,competition with immobilised ligand,1 µM,86
C=CC(=O)N1CCC(C(=O)NCC(=O)N2CCN(c3nc(-c4cnc(N)nc4C(F)F)nc(N4CCOCC4)n3)CC2)CC1,binding,competition with immobilised ligand,1 µM,100
Cc1cnn2ncc(-c3ccnc(N(C)C)n3)c2c1,binding,,1 µM,86
CS(=O)(=O)NCC[C@H](NC(=O)c1cncc2c1cnn2-c1ccc(F)cc1)c1ccnc(S(C)(=O)=O)c1,binding,competition with immobilised ligand,1 µM,99
O=C(NCC1CCOCC1)c1n[nH]cc1NC(=O)c1c(F)cccc1F,binding,competition with immobilised ligand,1 µM,100
O=C(c1ccc(Nc2ncc(Cl)c(-c3ccc(Cl)s3)n2)cc1)N1CCC(N2CCCC2)CC1,binding,competition with immobilised ligand,1 µM,39
c1cncc(-c2cccc(Nc3nccc(NC4CCCCC4)n3)c2)c1,binding,competition with immobilised ligand,10 µM,100
Cc1cc(NC(=O)c2cccc(S(F)(F)(F)(F)F)c2)cc(-n2ccn3nc(-c4cccnc4)cc23)c1,cell-free assay,competition with immobilised ligand,1 µM,100
CNC(=O)[C@@H]1CC[C@@H](n2c(-c3ccc4cnccc4c3)nc3ccc(C(=O)NCc4cccc(C(N)=O)c4)cc32)C1,binding,competition with immobilised ligand,1 µM,96
COc1ccnn2ncc(-c3ccnc(N(C)C)n3)c12,binding,,1 µM,94
CNCc1ccccc1-c1csc([C@H](C)Nc2nc(C)nc3cc(OC)c(OC)cc23)c1,cell-free assay,competition with immobilised ligand,1 µM,97
